# From publication PMC8341878 (RSC Chemical Biology, 2020)
# “And” between values parts separate entries of the source, which are not always exact repeats. Identical values can stand only once. Peptide text beside a SMILES is read from it.
# Tests used:
# E. coli D22 strain = assay: Microdilution broth assay; type: cell-based, Escherichia coli
# Summary of the method: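 E. coli D22 was grown in Mueller Hinton broth to OD600 0.6–0.8, then diluted so wells held about 2 to 5 × 10^5 cfu per mL with serially diluted peptide in MH broth. Plates were read at 620 nm after 18–24 h at 37 °C. MIC was the lowest concentration with no turbidity increase. For MBC, wells were plated on LB agar; ≥99.9% kill versus inoculum. Duplicates, ≥2 independent experiments.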
# [1] = target: ^EcSC (E. coli sliding clamp, DnaN) (Escherichia coli, UniProt P0A988); assay: ITC, peptide interaction with E. coli sliding clamp; type: binding
# Summary of the method: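 Recombinant His-tagged E. coli DnaN was expressed in BL21(DE3) pLys (IPTG 0.1 mM, 28 °C overnight), purified by Ni-NTA then Source Q, and exchanged into 10 mM Hepes pH 7.4, 0.15 M NaCl, 3 mM EDTA. Peptide (100 to 400 μM) was injected stepwise into 20 or 30 μM clamp at 30 °C. Peptide-into-buffer controls were subtracted. Each titration was run at least twice; mean ± sd.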
# Mycobacterium smegmatis = conditions: cited from earlier work
# [2] = E. coli D22, decrease of at least 99.9% of cell viability vs inoculum, minimum of 2 independent biological replicates
# Chain of ^EcSC (E. coli sliding clamp, DnaN) (P0A988 whole entry): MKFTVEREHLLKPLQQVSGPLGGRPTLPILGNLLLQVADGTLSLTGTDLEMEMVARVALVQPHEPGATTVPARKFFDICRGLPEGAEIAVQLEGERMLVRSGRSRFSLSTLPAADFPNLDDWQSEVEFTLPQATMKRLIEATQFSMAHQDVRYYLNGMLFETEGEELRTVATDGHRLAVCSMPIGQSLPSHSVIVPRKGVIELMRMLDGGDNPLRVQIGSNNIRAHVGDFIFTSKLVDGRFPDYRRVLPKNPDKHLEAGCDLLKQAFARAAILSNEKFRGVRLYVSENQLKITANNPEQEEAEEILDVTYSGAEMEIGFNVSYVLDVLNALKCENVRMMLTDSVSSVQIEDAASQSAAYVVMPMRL
Molecule,"MBC (E. coli D22 strain; Escherichia coli, D22STRAIN)","MIC (E. coli D22 strain; Escherichia coli, D22STRAIN)",MBC (E. coli D22 strain; [2]),other results
CC1(C)S[C@@H]2[C@H](NC(=O)[C@H](N)c3ccccc3)C(=O)N2[C@H]1C(=O)O [Ampicillin],16 µg/mL,22.9 µM to 45.8 µM and 8 µg/mL to 16 µg/mL,–,–
CC[C@H](C)[C@H](NC(=O)[C@@H](CCCNC(=N)N)NC(=O)[C@H](CCCNC(=N)N)NC(=O)[C@@H]1CCCN1C(=O)[C@@H]1CCCN1C(=O)[C@H](CCCNC(=N)N)NC(=O)[C@@H]1CCCN1C(=O)[C@H](CCCNC(=N)N)NC(=O)[C@@H]1CCCN1C(=O)[C@H](CC(C)C)NC(=O)[C@H](Cc1ccc(O)cc1)NC(=O)[C@@H]1CCCN1C(=O)[C@@H]1CCCN1C(=O)[C@H](CCCCN)NC(=O)[C@H](CC(=O)O)NC(=O)[C@@H](N)C(C)C)C(=O)N[C@@H](Cc1ccc(O)cc1)C(=O)N[C@@H](CC(N)=O)C(=O)N[C@H](CCCNC(=N)N)C(=O)N[C@@H](CC(N)=O)C(=O)NCC(=O)N1CCC[C@H]1C(=O)N[C@@H](CCCNC(=N)N)C(=O)N[C@@H](CCC(N)=O)C(=O)N[C@@H](CC1CCCCC1)C(=O)N[C@@H](CC(=O)O)C(=O)N[C@@H](CC(C)C)C(=O)N[C@@H](Cc1ccccc1)C(=O)O [Onc112-P7] (HELM PEPTIDE1{V.D.K.P.P.Y.L.P.R.P.R.P.P.R.[dR].I.Y.N.[dR].N.G.P.R.Q.[Cha].D.L.F}$$$$V2.0),–,–,2 µg/mL,Kd ([1]; SD): 200 ± 0.1 nM
CC[C@H](C)[C@H](NC(=O)[C@@H](CCCNC(=N)N)NC(=O)[C@H](CCCNC(=N)N)NC(=O)[C@@H]1CCCN1C(=O)[C@@H]1CCCN1C(=O)[C@H](CCCNC(=N)N)NC(=O)[C@@H]1CCCN1C(=O)[C@H](CCCNC(=N)N)NC(=O)[C@@H]1CCCN1C(=O)[C@H](CC(C)C)NC(=O)[C@H](Cc1ccc(O)cc1)NC(=O)[C@@H]1CCCN1C(=O)[C@@H]1CCCN1C(=O)[C@H](CCCCN)NC(=O)[C@H](CC(=O)O)NC(=O)[C@@H](N)C(C)C)C(=O)N[C@@H](Cc1ccc(O)cc1)C(=O)N[C@@H](CC(N)=O)C(=O)N[C@H](CCCNC(=N)N)C(N)=O [Onc112] (HELM PEPTIDE1{V.D.K.P.P.Y.L.P.R.P.R.P.P.R.[dR].I.Y.N.[dR].[am]}$$$$V2.0),–,–,1 µg/mL,"K D ([1]; ITC at 30 °C, R1 buffer 10 mM Hepes pH 7.4, 0.15 M NaCl, 3 mM EDTA, peptide 100-400 μM into SC 20 or 30 μM, means ± sd of at least 2 independent experiments, ni = no specific interaction): ni"
CC[C@H](C)[C@H](NC(=O)[C@@H]1CCCN1C(=O)[C@H](CCCNC(=N)N)NC(=O)[C@@H]1CCCN1C(=O)[C@@H]1CCCN1C(=O)[C@@H](NC(=O)[C@@H]1CCCN1C(=O)[C@H](CCCNC(=N)N)NC(=O)[C@@H]1CCCN1C(=O)[C@H](CC(C)C)NC(=O)[C@H](Cc1ccc(O)cc1)NC(=O)[C@H](CO)NC(=O)CNC(=O)[C@H](CCCCN)NC(=O)[C@H](CC(=O)O)NC(=O)[C@@H](N)C(C)C)[C@@H](C)O)C(=O)N[C@@H](Cc1ccc(O)cc1)C(=O)N[C@@H](CC(N)=O)C(=O)N[C@@H](CCCNC(=N)N)C(=O)N[C@@H](CC(N)=O)C(=O)NCC(=O)N1CCC[C@H]1C(=O)N[C@@H](CCCNC(=N)N)C(=O)N[C@@H](CCC(N)=O)C(=O)N[C@@H](CC1CCCCC1)C(=O)N[C@@H](CC(=O)O)C(=O)N[C@@H](CC(C)C)C(=O)N[C@@H](Cc1ccccc1)C(=O)O [Py-P7] (HELM PEPTIDE1{V.D.K.G.S.Y.L.P.R.P.T.P.P.R.P.I.Y.N.R.N.G.P.R.Q.[Cha].D.L.F}$$$$V2.0),–,–,8 µg/mL,–
CN(C)[C@@H]1C(O)=C(C(N)=O)C(=O)[C@@]2(O)C(O)=C3C(=O)c4c(O)cccc4[C@@](C)(O)[C@H]3C[C@@H]12 [Tetracycline],0.5 µg/mL,0.56 µM to 1.12 µM and 0.25 µg/mL to 0.5 µg/mL,–,–
griselimycin,–,–,–,frequency of resistance (Mycobacterium smegmatis): 5 × 10^−10
